According to ChEMBL document CHEMBL3352812, “Shogaol-huprine hybrids: dual antioxidant and anticholinesterase agents with β-amyloid and tau anti-aggregating properties” (Bioorg Med Chem, 2014):

Tests used:
[1] = Antioxidant activity assessed as DPPH free radical scavenging activity measured as trolox equivalent after 30 mins by spectrophotometry; format: physicochemical; design: unit not given beside the values; settings: 0.5 h
Summary of the method: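 Sample or trolox (5 µL) mixed with 250 µL methanolic DPPH (0.025 g/L), shaken, held in darkness 30 min, absorbance at 515 nm. Calibrated with trolox solutions; reported as µmol trolox/µmol compound; triplicate, mean ± SEM of three experiments.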

Cholinesterase [2] = target: T1, Cholinesterase (Homo sapiens, UniProt P06276); experiment: Inhibition of human serum BChE using butyrylthiocholine iodide preincubated for 20 mins before substrate addition by Ellman method
T1 sequence (P06276 whole entry): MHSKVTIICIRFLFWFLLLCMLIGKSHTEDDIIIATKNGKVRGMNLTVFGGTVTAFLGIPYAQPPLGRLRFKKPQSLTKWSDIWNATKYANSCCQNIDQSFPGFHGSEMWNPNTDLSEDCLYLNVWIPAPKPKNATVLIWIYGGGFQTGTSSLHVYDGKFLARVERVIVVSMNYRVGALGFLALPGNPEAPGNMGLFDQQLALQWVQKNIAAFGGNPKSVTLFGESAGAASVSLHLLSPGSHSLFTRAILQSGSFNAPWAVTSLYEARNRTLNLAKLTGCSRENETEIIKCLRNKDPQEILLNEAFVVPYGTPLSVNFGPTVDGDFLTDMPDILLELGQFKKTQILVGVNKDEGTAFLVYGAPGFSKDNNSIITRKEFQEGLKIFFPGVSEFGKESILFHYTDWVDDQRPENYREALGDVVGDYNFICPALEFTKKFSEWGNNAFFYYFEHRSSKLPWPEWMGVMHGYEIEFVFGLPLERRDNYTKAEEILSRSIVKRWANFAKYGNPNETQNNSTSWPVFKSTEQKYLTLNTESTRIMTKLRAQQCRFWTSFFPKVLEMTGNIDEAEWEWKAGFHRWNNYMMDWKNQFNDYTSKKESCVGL
Summary of the method: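 Ellman spectrophotometric assay in 0.1 M phosphate buffer. Enzymes were human recombinant AChE and human serum BChE. Inhibitor (at least 10 increasing concentrations, in duplicate) was preincubated 20 min at 37 °C. Acetylthiocholine iodide (450 µM, AChE) or butyrylthiocholine iodide (300 µM, BChE) was then added and reacted 5 min at 37 °C, with absorbance read at 414 nm. The no-inhibitor control set 100% activity. IC50 came from non-linear regression, at least 4 experiments.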

[3] = target: Microtubule-associated protein tau (Homo sapiens) (UniProt P10636); experiment: Inhibition of aggregation of TAU (unknown origin) expressed in Escherichia coli BL21 (DE3) at 10 uM after 24 hrs by thioflavin S fluorescence assay
Chain of Microtubule-associated protein tau (Homo sapiens) (P10636 whole entry): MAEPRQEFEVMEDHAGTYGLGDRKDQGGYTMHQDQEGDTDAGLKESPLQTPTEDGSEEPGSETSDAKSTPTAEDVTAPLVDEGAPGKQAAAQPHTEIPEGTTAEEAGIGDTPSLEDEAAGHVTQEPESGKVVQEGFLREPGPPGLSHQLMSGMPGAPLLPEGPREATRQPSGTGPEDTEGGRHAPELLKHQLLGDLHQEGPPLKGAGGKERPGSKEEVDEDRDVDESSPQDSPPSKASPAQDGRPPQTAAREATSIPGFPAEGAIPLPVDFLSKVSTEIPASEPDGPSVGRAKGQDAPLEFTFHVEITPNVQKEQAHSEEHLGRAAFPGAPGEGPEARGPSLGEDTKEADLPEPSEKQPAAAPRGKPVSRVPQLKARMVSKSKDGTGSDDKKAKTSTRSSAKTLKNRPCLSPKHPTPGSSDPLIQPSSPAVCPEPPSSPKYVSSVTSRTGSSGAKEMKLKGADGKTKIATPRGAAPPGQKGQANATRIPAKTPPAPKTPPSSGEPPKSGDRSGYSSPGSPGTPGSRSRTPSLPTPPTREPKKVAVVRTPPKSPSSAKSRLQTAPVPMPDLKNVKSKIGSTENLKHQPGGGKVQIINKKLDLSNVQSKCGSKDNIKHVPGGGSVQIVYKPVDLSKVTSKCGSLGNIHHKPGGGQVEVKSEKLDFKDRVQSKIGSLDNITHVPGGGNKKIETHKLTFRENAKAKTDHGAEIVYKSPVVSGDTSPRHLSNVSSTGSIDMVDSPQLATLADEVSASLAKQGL
Summary of the method: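 E. coli BL21(DE3) with pTARA (T7 RNA polymerase under pBAD) transformed with pRKT42 encoding four-repeat tau; overnight culture at 37 °C in M9 with 0.5% glucose, ampicillin 50 µg/mL, chloramphenicol 12.5 µg/mL. Th-S fluorescence at 455 nm (ex 375 nm) normalised to OD600, with induced untreated cells as 100%; mean ± SEM of four experiments.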

in vitro = settings: PAMPA
[4] = Antioxidant activity assessed as total polyphenolics measured as gallic acid equivalent after 30 mins by Folin-Ciocalteu assay; format: physicochemical; settings: 0.5 h
[5] = target: Amyloid-beta precursor protein (Homo sapiens) (UniProt P05067); experiment: Inhibition of aggregation of amyloid beta (1 to 42) (unknown origin) expressed in Escherichia coli BL21 (DE3) at 10 uM after 24 hrs by thioflavin S fluorescence assay
Chain of Amyloid-beta precursor protein (Homo sapiens) (P05067 whole entry): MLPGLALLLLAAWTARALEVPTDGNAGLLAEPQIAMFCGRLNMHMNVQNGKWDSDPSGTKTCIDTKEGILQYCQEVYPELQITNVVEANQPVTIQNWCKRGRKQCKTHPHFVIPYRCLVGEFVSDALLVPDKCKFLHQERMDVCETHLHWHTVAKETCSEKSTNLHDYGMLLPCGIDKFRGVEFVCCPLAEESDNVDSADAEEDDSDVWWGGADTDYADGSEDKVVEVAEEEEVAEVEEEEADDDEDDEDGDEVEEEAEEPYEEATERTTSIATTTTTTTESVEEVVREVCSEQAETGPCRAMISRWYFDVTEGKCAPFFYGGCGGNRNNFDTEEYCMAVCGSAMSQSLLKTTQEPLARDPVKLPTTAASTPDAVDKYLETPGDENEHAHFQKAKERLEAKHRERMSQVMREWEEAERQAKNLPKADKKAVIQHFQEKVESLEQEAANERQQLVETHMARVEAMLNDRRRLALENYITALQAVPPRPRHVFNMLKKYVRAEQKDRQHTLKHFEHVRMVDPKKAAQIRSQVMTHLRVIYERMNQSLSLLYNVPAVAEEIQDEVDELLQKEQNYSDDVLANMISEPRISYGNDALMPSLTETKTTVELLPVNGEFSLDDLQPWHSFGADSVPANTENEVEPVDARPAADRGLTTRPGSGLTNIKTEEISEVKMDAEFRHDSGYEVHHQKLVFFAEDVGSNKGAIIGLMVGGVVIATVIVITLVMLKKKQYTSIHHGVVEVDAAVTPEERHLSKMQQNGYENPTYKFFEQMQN
Summary of the method: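 E. coli BL21(DE3) carrying Aβ42 plasmid grown overnight at 37 °C in LB with kanamycin 50 µg/mL; diluted into LB with kanamycin, 1 mM IPTG, compound in DMSO and Th-S, grown 24 h at 37 °C, 1400 rpm; DMSO-only negative control. Th-S emission 455 nm (ex 375 nm) normalised to OD600, induced untreated cells set as 100%; mean ± SEM of four experiments.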

[6] = Antioxidant activity assessed as ABTS free radical scavenging activity measured as trolox equivalent after 1 hr by spectrophotometry; format: physicochemical
Summary of the method: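 ABTS radical cation generated by passing 5 mM ABTS stock through MnO2 and filtering; 245 µL radical solution added to 5 µL sample or trolox, stirred 30 s, kept dark 1 h, A734 read against MeOH blanks. Trolox calibration; expressed as µmol trolox/µmol compound; triplicate analyses, mean ± SEM of three experiments.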

Acetylcholinesterase [7] = target: T2, Acetylcholinesterase (Homo sapiens, UniProt P22303); experiment: Inhibition of human recombinant AChE using acetylthiocholine iodide as substrate preincubated for 20 mins before substrate addition by Ellman method
T2 sequence (P22303 whole entry): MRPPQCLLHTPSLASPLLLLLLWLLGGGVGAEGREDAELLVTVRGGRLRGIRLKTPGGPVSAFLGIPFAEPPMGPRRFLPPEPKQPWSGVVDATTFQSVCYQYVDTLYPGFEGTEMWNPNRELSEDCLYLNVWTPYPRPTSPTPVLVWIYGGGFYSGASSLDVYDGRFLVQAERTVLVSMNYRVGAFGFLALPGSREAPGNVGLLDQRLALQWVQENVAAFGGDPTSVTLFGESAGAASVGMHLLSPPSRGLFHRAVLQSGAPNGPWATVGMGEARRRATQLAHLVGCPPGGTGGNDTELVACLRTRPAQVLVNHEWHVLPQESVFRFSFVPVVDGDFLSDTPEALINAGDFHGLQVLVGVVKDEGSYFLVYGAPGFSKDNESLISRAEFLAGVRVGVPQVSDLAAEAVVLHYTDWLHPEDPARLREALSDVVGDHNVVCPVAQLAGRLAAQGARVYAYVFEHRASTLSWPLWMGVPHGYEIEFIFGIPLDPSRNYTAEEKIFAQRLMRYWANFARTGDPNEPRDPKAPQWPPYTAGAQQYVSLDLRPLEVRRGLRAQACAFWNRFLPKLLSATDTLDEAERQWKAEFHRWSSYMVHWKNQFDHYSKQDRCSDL

Cholinesterase [8] = target: T1, Cholinesterase; experiment: Inhibition of human serum BChE using butyrylthiocholine iodide at 10 uM preincubated for 20 mins before substrate addition by Ellman method
Acetylcholinesterase [9] = target: T2, Acetylcholinesterase; experiment: Inhibition of human recombinant AChE using acetylthiocholine iodide as substrate at 10 uM preincubated for 20 mins before substrate addition by Ellman method

| Compound | Activity [1] | IC50 (Cholinesterase [2]) | inhibition [3] | Papp (in vitro) | Activity [4] | inhibition [5] | Activity [6] | IC50 (Acetylcholinesterase [7]) | inhibition (Cholinesterase [8]) | inhibition (Acetylcholinesterase [9]) |
| --- | --- | --- | --- | --- | --- | --- | --- | --- | --- | --- |
| COc1cc(CCC(=O)/C=C/c2ccc(CNc3c4c(nc5cc(Cl)ccc35)CC3CC(C)=CC4C3)cc2)ccc1O (stereo not given) | 8.8 | 742 nM | 51% | 6.5 ×10⁻⁶ cm/s | 50 mgequiv/g | 70.6% | 10.5 | 18.3 nM | – | – |
| O=C(O)c1cc(O)c(O)c(O)c1 [GALLIC ACID] | 10.3 | – | – | – | 1033 mgequiv/g | – | 18.6 | – | – | – |
| CC1=CC2Cc3nc4cc(Cl)ccc4c(N)c3C(C1)C2 (stereo not given) [HUPRINE Y] | 1 | – | 7.6% | – | 10.2 mgequiv/g | 8.9% | 2.6 | – | – | – |
| CCCCC/C=C/C(=O)CCc1ccc(O)c(OC)c1 [SHOGAOL] | 12.2 | – | 9.2% | 14.7 ×10⁻⁶ cm/s | 384 mgequiv/g | 10.5% | 26.2 | – | 6% | 28% |
| COc1cc(CCC(=O)/C=C/CCCNc2c3c(nc4cc(Cl)ccc24)CC2CC(C)=CC3C2)ccc1O (stereo not given) | 6.6 | 982 nM | 35.2% | 11.7 ×10⁻⁶ cm/s | 29.8 mgequiv/g | 39.3% | 7.6 | 6.7 nM | – | – |
| COc1cc(CCC(=O)/C=C/c2ccc(CNc3c4c(nc5cc(Cl)ccc35)CC3CC(C)=CC4C3)cc2)cc(CN(C)C)c1O (stereo not given) | 2.8 | 181 nM | 40.1% | 8.4 ×10⁻⁶ cm/s | 68.8 mgequiv/g | 53.9% | 11.8 | 21.1 nM | – | – |
